Active and inactive are the calls of the source. The calls are words filed in the database; no cut-off is given here.

Data set [1] can be described thus: Protein binding in human plasma. Conditions: read-out: PPB (converted). The format is ADME, cell-free.
The nature of data set [2]: Volume of distribution at steady state in Wistar Hannover rat at 0.3 to 0.5 mg/kg, iv by LC-MS/MS analysis. The format is ADME, organism-based. The note with it: in vivo, dose 0.3-0.5 mg/kg, time <=24 hrs, read-out: Vdss. Put shortly: (§1)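 Male Wistar Hannover rats, catheterized under isoflurane; one day later iv injection into lateral tail vein at 0.3 to 0.5 mg/kg in plasma containing 2% DMSO. Blood sampled via catheter from 0.033 to 24 h. Plasma precipitated with acetonitrile, analysed by LC-MS/MS (10 mM ammonium acetate pH 3.0/acetonitrile gradient). PK parameters calculated from plasma concentrations.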

The target in data set [3] is T1, Coagulation factor VII (Homo sapiens) (UniProt P08709).
T1 sequence (whole entry): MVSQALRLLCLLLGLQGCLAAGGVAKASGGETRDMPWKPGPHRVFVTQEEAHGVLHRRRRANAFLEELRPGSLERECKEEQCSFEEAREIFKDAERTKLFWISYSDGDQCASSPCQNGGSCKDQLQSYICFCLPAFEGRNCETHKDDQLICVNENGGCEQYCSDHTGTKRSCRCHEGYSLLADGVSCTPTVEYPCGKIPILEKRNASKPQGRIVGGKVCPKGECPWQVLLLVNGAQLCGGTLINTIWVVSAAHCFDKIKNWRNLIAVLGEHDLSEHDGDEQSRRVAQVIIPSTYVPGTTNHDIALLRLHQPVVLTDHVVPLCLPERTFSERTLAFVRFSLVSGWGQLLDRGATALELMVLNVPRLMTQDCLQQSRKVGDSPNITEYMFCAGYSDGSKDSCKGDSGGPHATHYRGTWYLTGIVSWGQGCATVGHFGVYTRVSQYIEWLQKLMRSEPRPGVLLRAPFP
Nature of the data set: Inhibition of purified human plasma factor-7a up to 20 uM incubated for 30 mins by fluorescence based based coupled protease reaction assay. The note with it: dose microM <=20, time 30.0 min. An outline of the steps:
(§2)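 Final levels: thrombin 0.02 nM; FXa 1.3 nM; FXIa 0.15 nM; plasmin 1.2 nM (substrate 50 μM); tPA 2 nM; kallikrein 0.2 nM; trypsin 0.1 nM; other AMC substrates 5 μM. FVIIa 0.5 pM coupled with tissue factor, factor X 12 nM, FXa substrate 50 μM.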

A further data set deals with Rattus norvegicus. Nature of the data set: Antithrombotic activity in HsdCpd:WU rat model of arteriovenous shunt model assessed as reduction in thrombus weight at 0.6 to 6 mg/kg/hr, iv. The format is functional, organism-based. The note with it: dose mg/kg/hr 0.6-6. Put shortly:
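Fasting male HsdCpd:WU rats, 300−350 g, anesthetized with Inactin (150−180 mg/kg). Jugular vein and carotid artery linked by a 10 cm PE 60 shunt. Shunt opened 20 min after iv bolus for 15 min; thrombus on nylon thread weighed.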

A short description of data set [4]: Inhibition of thrombin in dog plasma. In kind it is cell-free. Conditions: Canis lupus familiaris.
Data set [5] deals with Coagulation factor X (Homo sapiens) (UniProt P00742). Nature of the data set: Inhibition of purified human plasma factor-10a up to 20 uM using Boc-Ile-Glu-Gly-Arg-AMC substrate incubated for 30 mins by fluorescence based assay. Conditions: dose microM <=20, time 30.0 min. Put shortly:
as §2

Data set [6] can be described thus: Clearance in Wistar rat hepatocytes at 1 uM incubated up to 90 mins by LC-MS/MS analysis. The format is ADME, cell-based, Hepatocyte. The note with it: Wistar. Put shortly:
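Fresh male Wistar rat hepatocytes, 1 × 10⁶ viable cells/mL, in Williams' medium E at 37 °C, pH 7.4, with 1 μM substrate and <1% acetonitrile. Samples at 2–90 min quenched in acetonitrile and analysed by LC-MS/MS.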

Data set [7] is described as follows: Tmax in orally dosed healthy human. The note with it: in vivo, po. The format is ADME, organism-based.
Data set [8] in a line: MRT in Wistar Hannover rat at 0.3 to 0.5 mg/kg, iv by LC-MS/MS analysis. The format is ADME, organism-based. Conditions: in vivo, dose 0.3-0.5 mg/kg, time <=24 hrs. Put shortly: as §1
Another data set concerns Plasma. Nature of the data set: Anticoagulation activity in human plasma assessed as drug level causing doubling of APTT incubated for 3 mins. In kind it is functional. Conditions: 0.05 h.
Data set [9] in a line: Blood clearance in Wistar Hannover rat at 0.3 to 0.5 mg/kg, iv by LC-MS/MS analysis. The format is ADME, organism-based. The note with it: whole blood, dose 0.3-0.5 mg/kg, time <=24 hrs. Put shortly:
as §1

Data set [10] is described as follows: Terminal half-life in orally dosed healthy human. Conditions: in vivo, po, read-out: beta t1/2 (converted). The format is ADME, organism-based.
A further data set has as its target Trypsin (Homo sapiens) (UniProt P07477+P07478+P35030). Briefly: Inhibition of purified human plasma trypsin up to 20 uM using Boc-Ile-Glu-Gly-Arg-AMC substrate incubated for 30 mins by fluorescence based assay. In kind it is protein assay. The note with it: dose microM <=20, time 30.0 min. An outline of the steps: as §2
Data set [11] addresses T2, Nuclear receptor subfamily 1 group I member 2 (Homo sapiens, UniProt O75469).
T2 sequence (O75469 whole entry): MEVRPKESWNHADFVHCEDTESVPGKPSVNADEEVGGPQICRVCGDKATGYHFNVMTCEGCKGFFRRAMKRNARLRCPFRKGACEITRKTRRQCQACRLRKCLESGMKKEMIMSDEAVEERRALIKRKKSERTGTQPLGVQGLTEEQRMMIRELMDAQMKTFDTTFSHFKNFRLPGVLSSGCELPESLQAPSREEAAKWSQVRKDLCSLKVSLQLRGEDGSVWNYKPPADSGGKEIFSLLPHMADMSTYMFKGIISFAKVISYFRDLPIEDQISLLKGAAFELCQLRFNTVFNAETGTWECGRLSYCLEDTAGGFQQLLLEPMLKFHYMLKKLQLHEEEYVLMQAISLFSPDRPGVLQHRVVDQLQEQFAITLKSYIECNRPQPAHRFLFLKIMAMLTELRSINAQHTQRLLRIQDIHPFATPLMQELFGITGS
Nature of the data set: Activation of human PXR human hepatocytes assessed as induction of CYP3A4 mRNA expression incubated for 48 hrs by qPCR analysis. The format is ADME, tissue-based, Hepatocyte. Put shortly: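 Human hepatocytes in collagen sandwich, cultured 1 d, then treated with eight 1:3 serial concentrations for 2 consecutive days with daily media change. mRNA isolated on magnetic beads, reverse transcribed, and quantified by TaqMan qRT-PCR against actin/tubulin. Fold induction over vehicle by ΔΔCt; NOEL reported.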

The nature of data set [12]: Permeability from apical to basolateral side in human Caco2 cells incubated for 2 hrs by LC-MS/MS analysis. The format is ADME, cell-based. Conditions: Caco-2. An outline of the steps: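 Caco-2 cells grown 15 d on 0.4 μm inserts, TEER ≥600 Ω. Compound (DMSO stock diluted 100-fold) in HBSS pH 7.4 with 10 mM HEPES and 20 mM glucose, added apically or basolaterally. Incubated 2 h at 37 °C and analysed by LC-MS/MS. Papp = (Vr/P0)·(1/S)·(P2/t); mean and SD.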

Data set [13] addresses Tissue-type plasminogen activator (Homo sapiens) (UniProt P00750). Nature of the data set: Inhibition of purified human plasma tPA up to 20 uM using CH3SO2-DPhe-Gly-Arg-AMC substrate incubated for 30 mins by fluorescence based assay. Conditions: dose microM <=20, time 30.0 min. An outline of the steps:
as §2

A short description of data set [14]: AUC/dose in Wistar Hannover rat at 0.3 to 0.5 mg/kg, iv by LC-MS/MS analysis. In kind it is ADME, organism-based. Conditions: in vivo, dose 0.3-0.5 mg/kg, time <=24 hrs. Put shortly: as §1
The target of data set [15] is Plasma kallikrein (Homo sapiens) (UniProt P03952). Nature of the data set: Inhibition of purified human plasma kallikrein up to 20 uM using H-Pro-Phe-Arg-AMC substrate incubated for 30 mins by fluorescence based assay. The note with it: dose microM <=20, time 30.0 min. An outline of the steps: as §2
Plasma kallikrein (Homo sapiens), sequence (P03952 20-390 limits assumed): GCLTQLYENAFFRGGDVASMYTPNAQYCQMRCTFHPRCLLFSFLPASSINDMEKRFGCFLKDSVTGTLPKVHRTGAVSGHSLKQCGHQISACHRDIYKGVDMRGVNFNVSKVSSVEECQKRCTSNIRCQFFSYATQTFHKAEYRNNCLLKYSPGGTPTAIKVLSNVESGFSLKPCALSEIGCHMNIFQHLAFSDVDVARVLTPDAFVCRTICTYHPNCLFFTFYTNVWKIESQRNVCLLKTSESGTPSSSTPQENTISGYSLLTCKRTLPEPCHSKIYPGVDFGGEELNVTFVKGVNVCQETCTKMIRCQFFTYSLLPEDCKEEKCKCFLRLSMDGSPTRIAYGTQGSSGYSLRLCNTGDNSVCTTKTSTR
Plasma kallikrein (Homo sapiens), sequence (P03952 391-638 limits assumed): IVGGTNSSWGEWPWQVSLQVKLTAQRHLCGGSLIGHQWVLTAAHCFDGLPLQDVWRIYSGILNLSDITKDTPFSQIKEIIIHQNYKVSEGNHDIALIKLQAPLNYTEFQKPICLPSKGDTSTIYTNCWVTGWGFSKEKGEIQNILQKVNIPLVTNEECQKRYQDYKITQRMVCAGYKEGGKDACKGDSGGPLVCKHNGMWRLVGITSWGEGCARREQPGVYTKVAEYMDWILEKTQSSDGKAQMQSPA

Tissue-type plasminogen activator (Homo sapiens), sequence (P00750 36-562 limits assumed): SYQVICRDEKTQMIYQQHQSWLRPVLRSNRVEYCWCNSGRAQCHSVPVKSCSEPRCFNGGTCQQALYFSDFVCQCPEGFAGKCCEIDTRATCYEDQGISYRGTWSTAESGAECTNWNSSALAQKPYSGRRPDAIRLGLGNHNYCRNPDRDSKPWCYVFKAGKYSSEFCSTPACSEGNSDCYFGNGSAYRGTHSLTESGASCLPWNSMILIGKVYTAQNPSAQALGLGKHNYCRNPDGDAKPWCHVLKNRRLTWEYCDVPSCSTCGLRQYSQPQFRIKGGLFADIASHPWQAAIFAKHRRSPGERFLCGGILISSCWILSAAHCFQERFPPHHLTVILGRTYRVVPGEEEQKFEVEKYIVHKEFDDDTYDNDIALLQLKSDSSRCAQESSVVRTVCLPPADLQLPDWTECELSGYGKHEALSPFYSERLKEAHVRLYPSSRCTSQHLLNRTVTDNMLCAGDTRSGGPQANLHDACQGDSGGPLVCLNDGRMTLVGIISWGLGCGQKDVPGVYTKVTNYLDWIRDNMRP
Coagulation factor X (Homo sapiens), sequence (P00742 41-179 limits assumed): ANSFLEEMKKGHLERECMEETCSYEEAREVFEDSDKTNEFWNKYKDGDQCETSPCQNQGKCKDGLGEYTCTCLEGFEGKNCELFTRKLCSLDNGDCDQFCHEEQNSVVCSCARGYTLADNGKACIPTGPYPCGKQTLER
Coagulation factor X (Homo sapiens), sequence (P00742 235-488 limits assumed): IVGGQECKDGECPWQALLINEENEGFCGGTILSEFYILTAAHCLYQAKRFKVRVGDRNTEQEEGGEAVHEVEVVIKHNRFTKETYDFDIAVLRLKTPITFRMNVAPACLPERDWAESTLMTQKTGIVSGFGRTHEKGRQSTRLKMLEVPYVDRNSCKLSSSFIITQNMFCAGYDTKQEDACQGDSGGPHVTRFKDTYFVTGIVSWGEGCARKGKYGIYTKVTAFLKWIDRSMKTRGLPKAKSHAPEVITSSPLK

As for `COc1cc(C(=O)N2C[C@H](C)OC[C@@H]2CCO)cc2nc(N[C@H](CF)c3cccc(Cl)c3)oc12`, the fraction unbound in data set [1] was 0.22. Also, in [2], the Vd was found to be 3.5 L/kg. The inhibition entry (in data set [3]; in data set [5]; on Trypsin (Homo sapiens); in data set [13]; in data set [15]) was “inactive” in each case. Moreover, the Activity result in the data set with Rattus norvegicus was “Dose-dependent effect”. Further, the IC50 in data set [4] was 6.5 nM. Besides, in [6], the CLhep predicted at 1 µM is 31.7 mL/min/kg. Also, the Tmax in data set [7] amounted to 0.75 h. Also, in [8], the MRT came out at 1.2 h. Moreover, the 2aPTT in the data set on Plasma turned out to be 0.7 µM. Also, in data set [9], the clearance was 51.7 mL/min/kg. Moreover, the half-life in [10] is 9.5 h. Besides, the NOAEL in data set [11] was over 10000 ng/mL. Also, in data set [12], the Papp A→B at 2 h amounted to 13.1 ×10⁻⁶ cm/s. In data set [14], the AUC/dose turned out to be 0.34 kg·h/L.

The values are drawn from ChEMBL document CHEMBL4665889, “Design, Synthesis, and Pharmacological Characterization of a Neutral, Non-Prodrug Thrombin Inhibitor with Good Oral Pharmacokinetics” (J Med Chem, 2020).
